From PubChem BioAssay
NadD inh – inhibitors of S. aureus NadD, primary screen, biochemical, colorimetric, uHTS | AID 602399, 2012 | 0.78% of 360,000 active | Nicotinate-nucleotide adenylyltransferase NadD (Staphylococcus aureus N315) | inhibition, % at 20 µM | purified NadD enzyme, colorimetric absorbance read-out; in the data active means inhibition above about 26%
GRIN3A LBD mod – binders of NR3A ligand-binding domain, primary screen, biophysical, differential scanning fluorimetry, uHTS. Glutamate receptor ionotropic, NMDA 3A (GRIN3A) ligand-binding domain. NR3A LBD differential scanning fluorimetry, Tm shift; 0% = protein alone, 100% = glycine-bound protein. Tm shift relative to glycine control, % at 25 µM. 2.5% of 340,000 active;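 active means melting temperature shift of at least 10% of the positive control shift, at one fixed dose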
SENP1 FRET inh – human SENP1 catalytic domain inhibitors, primary screen, biochemical, FRET, uHTS. recombinant SENP1 catalytic domain, CyPet-SUMO1-YPet FRET cleavage. inhibition, % at 10 µM. AID 624204, 2012. 0.21% of 360,000 active. Sentrin-specific protease 1 (Homo sapiens), Q9P0U3;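 active means inhibition at least 30% at 10 µM, raw YFP signal under a set limit, fluorescence ratio 0.5 to 1.5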;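 further: 0% = enzyme with DMSO and 100% = no enzyme wells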
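Test system: human SENP1 catalytic domain; medium: Tris pH 8 buffer plus EDTA, NaCl, BME, BSA, NP40, catalase; incubation: 50 min reaction at room temperature; technique: FRET, CFP and YFP emission; controls: no-enzyme low control and enzyme-plus-DMSO high control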
UCH37 inh – inhibitors of human UCH37 deubiquitinase, primary screen, biochemical, Ub-AMC cleavage, fluorescence. inhibition, % (concentration not given with the values). 0.33% of 330,000 active. purified proteasome/UCH37. Ubiquitin carboxyl-terminal hydrolase isozyme L5 (Homo sapiens), Q9Y5K5. AID 588478, 2011;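 active means mean inhibition over replicate wells above about 20%, limit read from the data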;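 further: 0% = compound-free wells with enzyme and 100% = wells lacking proteasome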
Target sequence (Q9Y5K5 whole entry, looked up): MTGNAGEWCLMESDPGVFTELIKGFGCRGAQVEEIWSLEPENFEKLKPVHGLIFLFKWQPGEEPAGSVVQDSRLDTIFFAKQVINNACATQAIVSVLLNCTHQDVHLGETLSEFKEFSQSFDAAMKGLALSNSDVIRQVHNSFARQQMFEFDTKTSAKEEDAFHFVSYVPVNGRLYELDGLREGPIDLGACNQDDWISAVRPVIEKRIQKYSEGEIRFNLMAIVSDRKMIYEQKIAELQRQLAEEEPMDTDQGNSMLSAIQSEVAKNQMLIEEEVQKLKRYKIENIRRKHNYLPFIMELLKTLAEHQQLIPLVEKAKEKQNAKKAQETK
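Assay system: Proteasome-bound UCH37. Buffer or medium: pH 7.4 Tris-HCl (50 mM) with ovalbumin, ATP-MgCl2, DTT. Incubation: 30 min preincubation with enzyme, 25 min cleavage at room temperature. Measured by: fluorescence, ex 355 nm, em 460 nm. Read-out basis: percent inhibition. Control set: wells without proteasome as full block, compound-free enzyme plus substrate as uninhibited.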
ATG4B inhibitor – ATG4B protease inhibitors, primary screen, biochemical, fluorescence, uHTS; Cysteine protease ATG4B (Homo sapiens), Q9Y4P1; ATG4B cleavage of LC3-PLA2, NBD-HPC fluorescence, 1 h; inhibition, % at 8.33 µM; 0.51% of 340,000 active; in the data active means inhibition above about 40%
Numbers without * were called inactive; / = no result given. Most compounds without a hit are left out; they make up all but 3.6% or so of the library.

SMILES	NadD inh	GRIN3A LBD mod	SENP1 FRET inh	UCH37 inh	ATG4B inhibitor
CC1=Nc2ccccc2/C1=C\c1nc(-c2ccccc2)oc1O	15	10*	-21	5	-11
CCOc1ccc(NC(=O)CC2C(=O)N(c3ccc(OC)c(Cl)c3)C(=S)N2C2CC2)cc1 (stereo not given)	-1	25*	1	-1	4
COc1cc(NC(=S)NCCc2c[nH]c3ccccc23)c(OC)cc1Cl	-6	36*	0	2	20
O=C(Nc1ccccn1)c1ccc(-c2ccccc2)cc1	-5	36*	-2	1	8
COc1ccc(-c2nn(-c3ccccc3)cc2/C=N/NS(=O)(=O)c2ccccc2)cc1	3	21*	3	/	-5
COc1ccc([N+](=O)[O-])cc1NC(=O)C1CCCCC1C(=O)O (stereo not given)	0	18*	2	4	-11
CC(=O)CC(=O)NC1C2CC3CC(C2)CC1C3 (stereo not given)	8	2	0	-1	1
CCCCCCCCCc1nc2sc3c(c2c(=O)n1NC(=O)c1ccc([N+](=O)[O-])cc1)CC(C)(C)OC3	22	24*	2	4	7
CCCCCCCCCC[N+](C)(C)CC/C=C1/c2ccccc2Sc2ccc(Cl)cc21	26	22*	1	/	19
Cc1ccc(C)c(S(=O)(=O)N=Nc2c(O)[nH]c3ccccc23)c1	-3	-1	-6	4	-4
Cc1ccc(C(=O)OCC(=O)Nc2ccc(N(C)C)cc2)cc1NC(=O)c1ccco1	3	15*	1	2	-7
CC(=NO)c1ccc2c(c1)CC(C)O2 (stereo not given)	/	/	/	4	/
O=C(Cc1cccs1)Nc1ccc(-c2nnc(-c3ccccc3)o2)cc1	-4	28*	-2	-8	-1
CC(C)(C)c1ccc(/C=C/C(=O)NC2=NCCS2)cc1	4	12*	-2	7	10
Cc1cccc(NC(=O)c2ccc(NS(=O)(=O)c3c(C)noc3C)cc2)c1	-1	29*	1	3	-6
NC(=S)NN=Cc1ccc(-c2cc(Cl)ccc2Cl)o1	/	/	/	-4	/
COC(=O)Cn1c2ccc(Cl)cc2c2nc(C)sc21	-1	2	2	7	-5
O=C(NN=Cc1cccs1)c1cccs1	/	/	/	6	/
O=C(/C=C/c1ccccc1)Nc1ccc(S(=O)(=O)N2CCOCC2)cc1	-1	31*	2	6	0
Oc1ccc2ccccc2c1CNc1cnc2ccccc2c1	9	-7	-6	-143	-13
Cc1nn(Cc2ccccc2)c(Cl)c1/C=N/NC(=O)CNc1cccc(C(F)(F)F)c1	-3	27*	0	/	18
CC(CC(=O)Nc1cc(C)ccn1)=NNC(=O)c1cccc(C)c1	/	/	/	2	/
CCCc1nn(C)c(C(=O)Nc2cccc3ccccc23)c1Cl	-3	12*	1	1	-7
Cc1cc(NC(=O)Cn2nnc(-c3ccccc3N)n2)no1	-5	26*	-4	-1	-6
CCOc1cc(/C=C2\SC(=S)N(NS(=O)(=O)c3ccc(C)cc3)C2=O)ccc1O	-2	-5	83*	14	4
SMILES	NadD inh	GRIN3A LBD mod	SENP1 FRET inh	UCH37 inh	ATG4B inhibitor
COc1cc(C[C@@H](C)[C@@H](C)Cc2ccc(O)c(OC)c2)ccc1O	-5	-26	3	0	-10
COc1ccc(-c2nn(CCC(=O)O)cc2/C=C2\SC(N)=NC2=O)cc1OC	0	1	1	/	-6
Oc1ccc(Br)cc1-c1cc(-c2ccco2)[nH]n1	-5	19*	1	4	6
COc1ccc(C=NNC(=O)c2ccc(O)cc2O)cc1CSc1ccccn1	/	/	/	-48	/
O=C(NCc1cccnc1)C(=O)NN=Cc1ccccc1[N+](=O)[O-]	/	/	/	6	/
C=CCOc1c(Br)cc(C=Nn2c(CC)n[nH]c2=S)cc1Br	/	/	/	2	/
COCCNC(=O)C(=O)NN=C(C)CC(=O)Nc1cccnc1	/	/	/	2	/
